Rows were chosen to be rich in hits. Some 1.3% of all compounds tested hit in one or more screens of this group.
LEDGF integ inh: blocks HIV-1 LEDGF/p75-dependent DNA integration; TR-FRET IN-LEDGF/p75 DNA integration, Eu/Cy5; inhibition, % at 3.7 µM; 370,000 tested, 0.64% active; AID 743269;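 active means inhibition above the screen-wide mean plus 3 SD, cut at about 13% in these data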;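 further: signal is the Cy5 over europium emission ratio at 671 and 618 nm; 0% = plate median of compound wells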
TDP2 absorb: blocks human TDP2 phosphodiesterase activity. recombinant TDP2, T5PNP hydrolysis, p-nitrophenol absorbance 415 nm. inhibition, % at 12.8 µM. 370,000 tested, 0.34% active. AID 720702;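 active means inhibition above the mean of all tested compounds plus 3 SD, set per campaign, cut at about 25% in these data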;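 further: 0% = DMSO with enzyme and 100% = buffer with substrate but no TDP2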
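System: recombinant human TDP2 / Amount: 120 nM TDP2 per well / Also added: 5 mM T5PNP chromogenic substrate / Doses: 12.8 µM single point, 1% DMSO / Incubation: 2 h at 37 °C / Detection: p-Nitrophenol epi absorbance / Evaluation: % inhibition relative to enzyme-containing and enzyme-free wells / Repeats: singlicate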
ASAP1 inh: inhibitors of human ASAP1 ArfGAP activity; ASAP1-stimulated ARF1 GTP hydrolysis, GDP FP detection; Q9ULH1; 360,000 tested, 0.19% active; inhibition, % at 16.5 µM;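 further: 0% = vehicle with enzyme and substrate and 100% = no enzyme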
CASP6 VEID inh: blocks human caspase-6 cleavage activity; P55212; purified caspase-6, Z-VEID-R110 cleavage fluorescence; inhibition, % at 12.5 µM; 350,000 tested, 0.53% active;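 active means mean inhibition across replicates at least about 35%, with every replicate also reaching that limit, limit read from the data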;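 further: 0% = median of neutral control wells and 100% = no fluorescence left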
Target sequence (P55212 24-179 limits assumed): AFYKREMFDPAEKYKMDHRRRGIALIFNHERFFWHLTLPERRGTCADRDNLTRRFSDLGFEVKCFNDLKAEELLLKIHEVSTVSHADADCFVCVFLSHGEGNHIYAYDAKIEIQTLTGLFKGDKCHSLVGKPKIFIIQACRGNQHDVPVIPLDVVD
Target sequence (P55212 194-293 limits assumed): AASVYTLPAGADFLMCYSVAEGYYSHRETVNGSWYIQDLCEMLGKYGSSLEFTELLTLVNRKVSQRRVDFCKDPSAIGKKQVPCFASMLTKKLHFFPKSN
ARFGAP1 inh: rat ARFGAP1 inhibition; Q62848; Arfgap1-stimulated ARF1 GTP hydrolysis, GDP FP detection; inhibition, % at 16.5 µM; 360,000 tested, 0.26% active; AID 651572;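 active means inhibition above a per-plate limit, mean inhibition of low control wells plus 3 SD, cut at about 25% in these data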;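 further: 0% = DMSO wells with enzyme and 100% = wells lacking Arfgap1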
Target sequence (Q62848 1-136 limits assumed): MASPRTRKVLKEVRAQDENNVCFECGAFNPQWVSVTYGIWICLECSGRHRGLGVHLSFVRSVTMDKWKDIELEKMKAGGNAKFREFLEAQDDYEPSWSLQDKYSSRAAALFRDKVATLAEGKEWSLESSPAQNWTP
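system = rat Arfgap1 catalytic domain, aa 1-136 | technique = FP, GDP Alexa 633 tracer displaced from anti-GDP antibody, 620/688 nm | compound = one concentration, 16.5 µM, DMSO 1.26% | medium = HEPES-based buffer, pH 7.5 | timing = compound-enzyme preincubation 20 min, reaction 120 min, detection 60 min, 25 °C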
TDP2 inh conf: human TDP2 inhibition, confirmation; shares compounds with TDP2 absorb; recombinant human TDP2, absorbance read-out; inhibition, % at 12.8 µM; 1,100 tested, 22% active; AID 743263;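 further: 0% = vehicle with enzyme and 100% = no enzyme buffer only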
* hit, by the source's call; . = no result shown. Unless noted, no stated cut-off is given here; in the data, active means inhibition above about 25%; inactive means the rest.

SMILES	LEDGF integ inh	TDP2 absorb	ASAP1 inh	CASP6 VEID inh	ARFGAP1 inh	TDP2 inh conf
CN(C)c1nnnn1Cc1ccc(Cl)cc1Cl	3	4	-6	5	-3	.
O=C(CN1CCCCC1)Nc1c2c(nc3ccccc13)N(c1ccccc1)CC2	14*	45*	-2	-5	0	9
COc1ccc(C(CC(=O)Nc2ncccc2C)N2Cc3ccccc3C2=O)cc1OC (stereo unspecified)	-2	15	-10	0	10	.
CCn1ccnc1CNC(=O)c1ccc(OC2CCN(C(=O)COC)CC2)cc1	3	27*	-20	-6	1	-5
CC1CCC(NC(=O)COC(=O)C2CC3CCCC(C2)C3=O)CC1 (stereo unspecified)	0	2	-10	-3	-2	.
C[C@@H]1CN([C@H](C)CO)S(=O)(=O)c2ccc(-c3ccc(F)cc3)cc2O[C@H]1CN(C)C(=O)C1CCCCC1	.	.	.	3	.	.
CSc1nccc(Nc2ccccc2)c1C#N	-1	4	-5	.	0	.
O=c1[nH]c2nc(Cl)nc(Cl)c2[nH]1	0	7	-14	5	12	.
CCOC(=O)c1ccccc1NC(=S)N1CCC(N2CCCCC2)CC1	-5	34*	14	.	10	3
COC(=O)C[C@@H]1CC[C@H](NC(=O)Cc2ccccn2)[C@@H](CO)O1	0	28*	12	-2	0	-1
Cc1ccc(-n2nc(C)c3onc(C)c3c2=O)cc1	3	-7	10	-7	11	.
Cc1cc(NC(=O)CSc2nccn2C)n(-c2ccccc2)n1	4	26*	-19	2	-12	1
Cc1[nH]c2ccccc2c1CC(=O)Nc1ccc(Nc2ccncc2)cc1	2	1	9	-19	-5	.
O=C(c1cccc(S(=O)(=O)N2CCN(c3ccccc3)CC2)c1)N1CCN(c2ccccc2O)CC1	-1	29*	3	0	-4	6
CC(CCc1ccccc1)NC(=O)CNC(=O)N1CC(=O)Nc2ccccc21 (stereo unspecified)	3	25*	-6	0	6	9
Cc1ccc(/C=N/n2c(C)cc(C)c(C#N)c2=O)o1	1	11	4	-4	4	.
C[C@H]1CCCCO[C@@H](CN(C)C)[C@@H](C)CN([C@@H](C)CO)C(=O)c2cc(NS(=O)(=O)c3ccccc3)ccc2O1	.	.	.	-5	.	.
COC(=O)C1=C(C(C)=O)C(c2ccc(C(=O)OC)cc2)n2nnnc2N1 (stereo unspecified)	10	34*	-5	.	1	4
CC(=O)N/N=C/c1c(C)[nH]n(-c2ccccc2)c1=O	-2	28*	-3	12	1	-3
CC1=NN(c2cccc(Cl)c2)C(=O)C1	2	51*	-4	4	13	10
O=C(NC1CCCCC1)C(=S)N1CCOCC1	2	9	-12	0	3	.
CN1C(=O)NC(c2ccccc2[N+](=O)[O-])C2=C1CCCC2=O (stereo unspecified)	-3	11	8	10	1	.
CCc1ccc(NC(=O)Nc2cc(C(=O)NCC3CCCO3)ccc2N2CC3CC(C2)c2cccc(=O)n2C3)cc1 (stereo unspecified)	3	25*	0	-3	2	2
O=C1C(Cl)=C(NC(=O)c2ccccc2)C(=O)C(Cl)=C1NC(=O)c1ccccc1	2	59*	8	9	-8	33*
Cc1ccc(C)c(OC(=O)c2ccncc2)c1	5	6	1	.	0	.
SMILES	LEDGF integ inh	TDP2 absorb	ASAP1 inh	CASP6 VEID inh	ARFGAP1 inh	TDP2 inh conf
CC(=O)Nc1ccc(S(=O)(=O)/N=C2\C(=O)c3ccccc3C([O-])=C2n2cc[n+](-c3ccccn3)c2)cc1	5	37*	19	68*	10	23
O=C1c2nccnc2C(=O)N1c1ccc(C(F)(F)F)cc1	-1	28*	-3	4	-2	1
Nc1ccccc1SCc1c(Cl)cccc1Cl	-6	-5	20	1	9	.
COc1ccc(OCC(=O)NS(=O)(=O)c2ccccc2)cc1	0	29*	-6	2	13	6
CCCCN(C(C)=O)C1CC(=O)N(c2ccc(OCCC)cc2)C1=O (stereo unspecified)	4	29*	0	4	-7	-5
CCN(C[C@H]1N[C@@](C)(C(=O)OC)[C@H]2C(=O)N(C)C(=O)[C@@H]12)S(=O)(=O)c1ccccc1	-2	7	-4	3	1	.
O=C(c1cnccn1)N1CC(=O)N2[C@H](CO)[C@H](c3ccc(C#CC4CCCCC4)cc3)[C@H]2C1	.	.	.	0	.	.
CCOc1ccc(S(=O)(=O)Nc2cccc(C(=O)N(C)CC(=O)Nc3cccc(OC)c3)c2)cc1	-7	4	3	-147	2	.
COc1ccc(C(=O)NNC(=O)CSc2nc3c(c(=O)n(C)c(=O)n3C)n2C)cc1	-1	25*	3	-1	8	7
CCOC(=O)C1(C(C)(C)CC)CC(CSc2nc3ccccc3[nH]2)OC1=O (stereo unspecified)	-1	-13	-5	.	1	.
CCC(=O)N(C)C[C@@H]1Oc2cc(C#Cc3cccnc3)ccc2S(=O)(=O)N([C@@H](C)CO)C[C@@H]1C	.	.	.	1	.	.
O=C(NC(=S)Nc1ccccc1N1CCCC1)c1ccco1	3	38*	10	4	8	29*
Cc1ccc(-n2nc(C)c3c2OC(N)=C(C#N)C3c2ccccc2F)cc1 (stereo unspecified)	3	26*	9	.	6	-3
CCNC(=S)NNC(=O)c1ccc(OC)cc1	-2	65*	-3	0	-2	3
Cc1cc(C)c(S(=O)(=O)N2CCOC2CNC(=O)C(=O)NCc2ccccn2)c(C)c1 (stereo unspecified)	2	6	4	-3	0	.
Cc1ccc(C)c(NC(=O)c2cnccn2)c1	-4	29*	12	-2	9	-1
O=C(Cc1ccccc1Cl)NC1(O)C(=O)c2ccccc2C1=O	-1	47*	14	15	15	54*
O=C1C(=O)c2cccnc2-c2ncccc21	13	104*	1	61*	-19	89*
